Experimental data taken from article PMC6656587 (Bioorganic chemistry, 2019).
Converted amounts (≈) assume the structure as drawn.

Tests used:
[1] = tested on: PAM212 keratinocytes; assay: PAM212 keratinocyte growth inhibition with UVA light; assay type: cell-based, mouse; details: plus UVA light
[2] = tested on: MCF-7 breast carcinoma cell line; details: read-out: IC50, phototoxicity; cited from earlier work
[3] = known measured logP used in the discussion; ref not given; cited from earlier work
[4] = Solubility maximum under the assay's conditions; assay type: physicochemical; details: 37 °C, plasma or biological fluid, kinetic from dmso stock
[5] = tested on: plasmid pZeoSV DNA; assay: Plasmid DNA nicking and unwinding assay with UVA light; assay type: biochemical; details: for Percentage of nicked plasmid: neutral agarose gels
Outline: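 pZeoSV plasmid (75 ng per 10 μL) in TE buffer (10 mM Tris–HCl, 1 mM EDTA, pH 8), with test compound added from a 100× DMSO concentrate. UVA (320–400 nm) was given as for the cell cultures: 2.4 mW/cm2, 1.28 J/cm2. Aliquots taken before and after UVA were run on 1.2% neutral (Tris-acetate-EDTA) or alkaline agarose and stained with ethidium bromide. Percent nicked plasmid came from band image analysis.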

In the case of `O=c1ccc2ccc(O)cc2o1` [Compound 1, umbelliferone], the “photo-activity on keratinocyte growth (in words)” value (from here on “photo-activity”) [1] is given as “no activity” and the IC50 [2] is given as 476 µM.
In the case of `Cc1cc(=O)oc2c(C)c(O)ccc12` [Compound 12, 4,8-dimethyl-7-hydroxycoumarin], the logP [3] is given as 2.1.
For `Cc1cc(=O)oc2c(C)c(O)c([N+](=O)[O-])cc12` [Compound 18, 4,8-dimethyl-6-nitro-7-hydroxycoumarin], the “photo-activity” value [1] was “no photocytotoxicity” and the solubility [4] was 100 µM (≈ 23.5 µg/mL).
In the case of `Cc1c(O)ccc2c(C(F)(F)F)cc(=O)oc12` [Compound 37, 4-trifluoromethyl-8-methyl-7-hydroxycoumarin], the “photo-activity” value [1] is reported as “inactive”.
In the case of `O=c1cc(C(F)(F)F)c2ccc(O)cc2o1` [Compound 47, 4-trifluoromethyl-7-hydroxycoumarin], the “photo-activity” value [1] is reported as “inactive”.
For `C=CCOc1ccc2c(C)c(Br)c(=O)oc2c1C` [Compound 58, 4,8-dimethyl-3-bromo-7-allyloxycoumarin], the “Percentage of nicked plasmid” value ([5]; 1 μM coumarin plus UVA light) was 3.2%, the “Percentage of nicked plasmid” value ([5]; 10 μM coumarin plus UVA light) was 12.0% and the “Percentage of nicked plasmid” value ([5]; 100 μM coumarin plus UVA light) was 20.2%. For the same compound, the “effect on plasmid DNA (in words)” value ([5]; plus UVA light, neutral gels) was “concentration-dependent alteration in migration”.
In the case of `Cc1c(F)c(=O)oc2c(C)c(O)ccc12` [Compound 68, 3-fluoro-4,8-dimethyl-7-hydroxycoumarin], the “photo-activity” value [1] is reported as “no activity”.
With `Cc1c(I)c(=O)oc2c(C)c(O)ccc12` [Compound 71, 3-Iodo-4,8-dimethyl-7-hydroxycoumarin] the “Percentage of nicked plasmid” value ([5]; 1 μM coumarin plus UVA light) was 6.8%, the “Percentage of nicked plasmid” value ([5]; 10 μM coumarin plus UVA light) was 80.2% and the “Percentage of nicked plasmid” value ([5]; 100 μM coumarin plus UVA light) was 98.6%. The “linearization of the plasmid compared to the 7-allyloxy ethers 14 and 58” value ([5]; plus UVA light) was “nearly five times greater linearization”, the “effect on plasmid DNA (in words)” value ([5]; plus UVA light, alkaline gels) was “Generally similar results” and the “effect on plasmid DNA (in words)” value ([5]; plus UVA light, neutral gels) was “concentration-dependent alteration in migration”.
